Assays:
[1] = biological target: T1, NAD-dependent protein deacetylase sirtuin-2 (Homo sapiens) (UniProt Q8IXJ6); test: Inhibition of human SIRT2 at 200 uM
T1 sequence (whole entry): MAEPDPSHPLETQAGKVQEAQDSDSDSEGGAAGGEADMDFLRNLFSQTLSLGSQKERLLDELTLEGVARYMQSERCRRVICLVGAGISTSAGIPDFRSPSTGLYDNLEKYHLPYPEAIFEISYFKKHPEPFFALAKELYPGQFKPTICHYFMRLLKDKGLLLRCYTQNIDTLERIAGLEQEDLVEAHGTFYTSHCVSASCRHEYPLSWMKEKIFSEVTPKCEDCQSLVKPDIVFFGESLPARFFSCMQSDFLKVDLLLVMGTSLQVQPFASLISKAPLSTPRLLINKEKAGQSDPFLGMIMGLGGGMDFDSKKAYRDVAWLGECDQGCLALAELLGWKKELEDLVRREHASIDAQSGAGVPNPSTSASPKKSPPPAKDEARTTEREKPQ
In short: (§1)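 Single-concentration screen at 200 µM compound in the NAD⁺-based assay, with radiolabeled nicotinamide release read by thin layer chromatography. Result is % inhibition ± standard deviation (n = 2-3).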

[2] = biological target: T2, NAD-dependent protein deacetylase sirtuin-1 (Homo sapiens) (UniProt Q96EB6); test: Inhibition of human SIRT1 at 200 uM; in short: as §1
T2 sequence (whole entry): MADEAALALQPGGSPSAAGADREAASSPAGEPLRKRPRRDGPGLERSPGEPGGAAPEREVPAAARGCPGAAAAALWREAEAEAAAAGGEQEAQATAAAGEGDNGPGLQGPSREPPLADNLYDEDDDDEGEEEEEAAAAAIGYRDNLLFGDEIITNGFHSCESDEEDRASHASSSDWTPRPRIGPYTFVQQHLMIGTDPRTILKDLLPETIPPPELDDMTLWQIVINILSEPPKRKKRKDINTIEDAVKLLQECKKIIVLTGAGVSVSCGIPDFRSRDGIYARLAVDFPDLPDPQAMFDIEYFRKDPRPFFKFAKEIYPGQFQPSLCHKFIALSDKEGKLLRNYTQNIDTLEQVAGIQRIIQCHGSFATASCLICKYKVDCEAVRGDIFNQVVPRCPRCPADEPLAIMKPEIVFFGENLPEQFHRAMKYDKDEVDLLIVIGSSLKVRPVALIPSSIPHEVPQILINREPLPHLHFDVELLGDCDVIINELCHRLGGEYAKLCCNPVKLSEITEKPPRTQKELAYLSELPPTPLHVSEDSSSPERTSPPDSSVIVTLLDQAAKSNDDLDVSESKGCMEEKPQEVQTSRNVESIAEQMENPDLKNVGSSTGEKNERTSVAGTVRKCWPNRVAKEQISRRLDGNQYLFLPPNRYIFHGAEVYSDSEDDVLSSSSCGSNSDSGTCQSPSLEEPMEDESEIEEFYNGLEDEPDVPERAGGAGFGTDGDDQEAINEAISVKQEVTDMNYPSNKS

[3] = biological target: T3, NAD-dependent protein deacetylase sirtuin-1 (Homo sapiens, UniProt Q96EB6); test: Inhibition of human SIRT1 assessed as nicotinamide releasing by microplate filtration assay
T3 sequence (Q96EB6 whole entry): T2 sequence (whole entry)

[4] = biological target: T4, NAD-dependent protein deacetylase sirtuin-2 (Homo sapiens, UniProt Q8IXJ6); test: Inhibition of human SIRT2 assessed as nicotinamide releasing by microplate filtration assay
T4 sequence (Q8IXJ6 whole entry): T1 sequence (whole entry)

inhibition [1] | inhibition [2] | IC50 [3] | IC50 [4] | SMILES
17% | 28% | – | – | O=C(CNC(=O)c1nc(-c2ccccc2)no1)Nc1ccccc1
56% | 57% | 13 µM | 113 µM | O=C(NNC(=S)Nc1cccc(C(F)(F)F)c1)c1nc(-c2cccc3ccccc23)no1
87% | 59% | 192 µM | 57 µM | CC(C)(C)c1ccc(-c2noc(C(=O)NNC(=S)Nc3cccc(C(F)(F)F)c3)n2)cc1
29% | -2% | – | – | CC(C)(C)c1ccc(-c2noc(C(=O)NNC(=S)Nc3ccccc3)n2)cc1
0% | 17% | – | – | CC(C)(C)c1ccc(-c2noc(CCCC(=O)Nc3cccc(C(F)(F)F)c3)n2)cc1
7% | 22% | – | – | CCCCNC(=O)NNC(=O)c1nc(-c2ccc(C(C)(C)C)cc2)no1
71% | 54% | 318 µM | 74 µM | O=C(NNC(=S)Nc1ccc(C(F)(F)F)cc1)c1nc(-c2cccc3ccccc23)no1
18% | 20% | – | – | CC(C)(C)c1ccc(-c2noc(C(=O)NCC(=O)Nc3cccc(C(F)(F)F)c3)n2)cc1
8% | 29% | – | – | O=C(NNC(=S)Nc1ccc(C(F)(F)F)cc1)c1nc(-c2ccccc2)no1
38% | 14% | – | – | CC(C)(C)c1ccc(-c2noc(C(=O)NNC(=O)Nc3ccccc3)n2)cc1
22% | – | – | – | O=C(NNC(=S)Nc1ccc(F)cc1)c1nc(-c2ccccc2)no1
51% | 12% | – | 257 µM | O=C(NNC(=O)c1nc(-c2cccc3ccccc23)no1)Nc1cccc(C(F)(F)F)c1
35% | 10% | – | – | O=C(NNC(=S)Nc1ccc(F)cc1)c1nc(-c2cccc3ccccc23)no1
-4% | 4% | – | – | O=C(NNC(=S)Nc1ccc(C(F)(F)F)cc1)c1nc(-c2cccnc2)no1
71% | 69% | 168 µM | 129 µM | CC(C)(C)OC(=O)Nc1cccc(-c2noc(C(=O)NNC(=S)Nc3ccc(C(F)(F)F)cc3)n2)c1
89% | 70% | 325 µM | 109 µM | CC(C)(C)c1ccc(-c2noc(C(=O)NNC(=S)Nc3ccc(C(F)(F)F)cc3)n2)cc1
5% | 0% | – | – | O=C(CCCc1nc(-c2ccccc2)no1)Nc1ccccc1
39% | 18% | – | – | CC(C)(C)c1ccc(-c2noc(C(=O)NNC(=O)Nc3cccc([N+](=O)[O-])c3)n2)cc1
